Values after ≈ are worked out from the molar mass of the structure shown. Active and inactive are the calls of the source. No cut-off for these calls is given here.
What was measured:
Staphylococcus aureus [1] = assay: Antibacterial activity against methicillin-resistant Staphylococcus aureus ATCC 43300; type: functional
Outline: (§1)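 MIC against S. aureus strains was run by an earlier published procedure, tested in triplicate. Values were averaged and expressed as µg/ml of compound.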

Staphylococcus aureus [2] = assay: Antibacterial activity against methicillin-resistant Staphylococcus aureus isolate CBD 635 at 50 ug per disc by Kirby-Bauer disc diffusion assay; type: functional; details: read-out: DIZ
Outline: (§2)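 Kirby-Bauer disk diffusion with 50 µg compound per 6 mm paper disk. Organisms were grown and plated by an earlier method. The zone-of-inhibition diameter was recorded to the nearest mm and averaged over three independent experiments. No zone was reported as 6 mm, the disk diameter.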

Enterococcus faecalis = assay: Antibacterial activity against Enterococcus faecalis DS16 at 50 ug per disc by Kirby-Bauer disc diffusion assay; type: functional; details: read-out: DIZ
Outline: (§3)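 Disks carried 50 µg of compound. Zone diameter was measured to the nearest mm and averaged over three independent experiments. A value of 6 mm, the disk diameter, was recorded where no inhibition was seen.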

Bartonella vinsonii = assay: Antibacterial activity against Bartonella vinsonii ATCC VR152 at 20 ug per disc after 7 days by Kirby-Bauer disc diffusion assay; type: functional; details: ATCC VR152, 168 h, read-out: DIZ
Outline: (§4)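 Each paper disk was loaded with 20 µl of a 1 mg/ml solution, dried for 20 min and stored desiccated at 4 °C. Growth from 4-day plates was suspended in heart infusion broth to McFarland 2.0 and swabbed onto chocolate agar (heart infusion agar base with 5% bovine hemoglobin). Plates were incubated 1 week at 37 °C in 5% CO2. Zone diameter was read to the nearest mm, in triplicate and averaged.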

Staphylococcus aureus [3] = assay: Antibacterial activity against methicillin-susceptible Staphylococcus aureus SH1000 at 2.5 fold MIC by serial dilution method; type: functional
Outline: (§5)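 Tryptic soy agar contained compound at 1x, 1.5x, 2.0x or 2.5x the measured MSSA MIC. Cells from 1 ml of an overnight MSSA broth culture were pelleted, resuspended in 100 µl TSB and spread with glass beads. Inoculum cfu was counted by serial dilution onto drug-free agar. Total colonies from at least 3 replicates are reported; frequency is colonies divided by total inoculum.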

Bartonella quintana = assay: Antibacterial activity against Bartonella quintana ATCC VR358 at 20 ug per disc after 7 days by Kirby-Bauer disc diffusion assay; type: functional; details: ATCC VR358, 168 h, read-out: DIZ; outline: as §4
Bartonella elizabethae = assay: Antibacterial activity against Bartonella elizabethae F9251 at 20 ug per disc after 7 days by Kirby-Bauer disc diffusion assay; type: functional; details: F9251, 168 h, read-out: DIZ; outline: as §4
Staphylococcus aureus [4] = assay: Antibacterial activity against methicillin-susceptible Staphylococcus aureus SH1000 at 1.5 fold MIC by serial dilution method; type: functional; outline: as §5
Staphylococcus aureus [5] = assay: Antibacterial activity against methicillin-susceptible Staphylococcus aureus SH1000; type: functional
Outline: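 MIC in µg/ml, tested in triplicate and averaged, with ciprofloxacin as positive control.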

Staphylococcus aureus [6] = assay: Antibacterial activity against methicillin-resistant Staphylococcus aureus isolate CBD 635; type: functional; outline: as §1
[7] = Antibacterial activity against Bartonella henselae ATCC 49882 at 20 ug per disc after 7 days by Kirby-Bauer disc diffusion assay; type: functional, Bartonella henselae str. Houston-1; details: ATCC 49882, 168 h, read-out: DIZ; outline: as §4
[8] = Antibacterial activity against Bartonella henselae ATCC 49882 after 7 days by agar dilution method; type: functional, Bartonella henselae str. Houston-1; details: ATCC 49882, 168 h
Outline: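 Agar dilution on chocolate agar containing compound at 10.0, 1.0 and 0.1 µg/ml, with 2-fold steps at and below 1.0 µg/ml for compounds active there. Controls were DMSO-only and drug-free plates. 25 µl of a McFarland 2.0 suspension in heart infusion broth was spotted and incubated 7 days at 37 °C in 5% CO2. Growth was scored +/− on duplicate plates; triplicate results were averaged.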

Staphylococcus aureus [9] = assay: Antibacterial activity against methicillin-susceptible Staphylococcus aureus SH1000 at 2 fold MIC by serial dilution method; type: functional; outline: as §5
Escherichia coli [10] = assay: Antibacterial activity against Escherichia coli DH5alpha at 50 ug per disc by Kirby-Bauer disc diffusion assay; type: functional; details: DH5[alpha], read-out: DIZ; outline: as §3
Bacillus anthracis = assay: Antibacterial activity against Bacillus anthracis sterne at 50 ug per disc by Kirby-Bauer disc diffusion assay; type: functional; details: read-out: DIZ; outline: as §2
Staphylococcus aureus [11] = assay: Antibacterial activity against methicillin-susceptible Staphylococcus aureus SH1000 at MIC by serial dilution method; type: functional; outline: as §5
[12] = Antibacterial activity against Bartonella henselae Houston-1 infected in human HMEC1 cells assessed as intracellular bacterial load at 0.1 ug/mL incubated for 96 hrs followed by compound washout measured after 7 days relative to control; type: functional, Bartonella henselae str. Houston-1
Outline: (§6)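 HMEC-1 cells grown in MCDB131 with 10% FBS, EGF and hydrocortisone were infected with B. henselae Houston-1 at MOI 100 for 4 h. Extracellular bacteria were killed with gentamicin (200 µg/ml, 1 h), then compound was added at 0.1 or 1.0 µg/ml for 96 h. After washing, cells were lysed with 0.1% saponin and lysates plated on chocolate agar for 7 days. CFU are given as a percentage of the media-only control.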

[13] = Antibacterial activity against Bartonella henselae Houston-1 infected in human HMEC1 cells assessed as intracellular bacterial load at 1 ug/mL incubated for 96 hrs followed by compound washout measured after 7 days relative to control; type: functional, Bartonella henselae str. Houston-1; outline: as §6
Escherichia coli [14] = assay: Inhibition of Escherichia coli DNA gyrase-mediated formation of supercoiled form of pUC19 at 1 to 100 ug/mL by gel electrophoresis
Outline: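 Relaxed circular pUC19 was incubated with purified E. coli DNA gyrase and compound for 1 h at 37 °C. Relaxed and supercoiled DNA were resolved and quantified by gel electrophoresis.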

Structure (SMILES) | MIC (Staphylococcus aureus [1]) | zone of inhibition at 50 µg/disc (Staphylococcus aureus [2]) | zone of inhibition at 50 µg/disc (Enterococcus faecalis) | zone of inhibition at 20 µg/disc (Bartonella vinsonii) | CFU/ml (Staphylococcus aureus [3]) | zone of inhibition at 20 µg/disc (Bartonella quintana) | zone of inhibition at 20 µg/disc (Bartonella elizabethae) | CFU/ml (Staphylococcus aureus [4]) | MIC (Staphylococcus aureus [5]) | MIC (Staphylococcus aureus [6]) | zone of inhibition at 20 µg/disc [7] | MIC [8] | CFU/ml (Staphylococcus aureus [9]) | zone of inhibition at 50 µg/disc (Escherichia coli [10]) | zone of inhibition at 50 µg/disc (Bacillus anthracis) | Activity (Staphylococcus aureus [11]) | Activity [12] | Activity [13] | other results
CCCC(C)C(=O)N1CCN(c2cc3c(cc2F)c(=O)c(C(=O)O)cn3C2CC2)CC1 (configuration not stated) | 1 µg/mL (≈ 2.33 µM) | 33 mm | 33 mm | 30 mm | 0 | 24 mm | 32 mm | 7 | 10 µg/mL (≈ 23.3 µM) | > 100 µg/mL | 37 mm | 0.8 µg/mL (≈ 1.86 µM) | 4 | 33 mm | 67 mm | inactive |  |  | 
CC(C)CC(=O)N1CCN(c2cc3c(cc2F)c(=O)c(C(=O)O)cn3C2CC2)CC1 | > 100 µg/mL | 28 mm | 32 mm | 40 mm |  | 36 mm | 37 mm |  | > 100 µg/mL | > 100 µg/mL | 62 mm | 0.2 µg/mL (≈ 0.481 µM) |  | 36 mm | 70 mm |  | 32% | <=10% | 
CC(=O)N1CCN(c2cc3c(cc2F)c(=O)c(C(=O)O)cn3C2CC2)CC1 | 10 µg/mL (≈ 26.8 µM) | 24 mm | 48 mm |  | 0 | 6 mm | 58 mm | 41 | 10 µg/mL (≈ 26.8 µM) | > 100 µg/mL | 52 mm |  | 101 | 60 mm | 89 mm |  | 54% | <=10% | gyrase inhibition (active/inactive) (Escherichia coli [14]): Active; CFU/ml (Staphylococcus aureus [11]): 90
CCCCCCCCCC(=O)N1CCN(c2cc3c(cc2F)c(=O)c(C(=O)O)cn3C2CC2)CC1 | 10 µg/mL (≈ 20.6 µM) | 34 mm | 6 mm | 9 mm |  | 11 mm | 9 mm |  | 10 µg/mL (≈ 20.6 µM) | > 100 µg/mL | 10 mm | 5 µg/mL (≈ 10.3 µM) |  | 6 mm | 6 mm | inactive |  |  | Activity (Staphylococcus aureus [3]): inactive; Activity (Staphylococcus aureus [4]): inactive; Activity (Staphylococcus aureus [9]): inactive
CCC(C)(C)C(=O)N1CCN(c2cc3c(cc2F)c(=O)c(C(=O)O)cn3C2CC2)CC1 | 1 µg/mL (≈ 2.33 µM) | 31 mm | 45 mm | 33 mm |  | 27 mm | 32 mm |  | 5 µg/mL (≈ 11.6 µM) | > 100 µg/mL | 41 mm | 0.5 µg/mL (≈ 1.16 µM) |  | 38 mm | 57 mm |  | 54% | <=10% | 

Source: ChEMBL document CHEMBL2150951, “Studies on the antimicrobial properties of N-acylated ciprofloxacins” (2012)
